In ChEMBL document CHEMBL1141258, “Prismatomerin, a new iridoid from Prismatomeris tetrandra. Structure elucidation, determination of absolute configuration, and cytotoxicity” (J Nat Prod, 2007):
The source made the active and inactive calls. The rule behind the calls is not given here.

Legend:
TK-10 = experiment: Growth inhibition of human TK10 cells after 48 hrs by SRB assay; format: functional; details: TK-10, 48 h
Outline: (§1)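 NCI 60 human tumour cell line in vitro anticancer screen, run at NCI. Compound tested at a minimum of five concentrations in 10-fold dilutions per cell line.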

HCT-116 = experiment: Growth inhibition of human HCT116 cells after 48 hrs by SRB assay; format: functional
Outline: (§2)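 Run at NCI in the 60-human-tumor-cell-line anticancer screen. Each compound was tested at a minimum of five concentrations at 10-fold dilutions.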

HCT-15 = experiment: Growth inhibition of human HCT15 cells after 48 hrs by SRB assay; format: functional; details: HCT-15, 48 h; outline: as §2
OVCAR-4 = experiment: Growth inhibition of human OVACAR4 cells after 48 hrs by SRB assay; format: functional; details: OVCAR-4, 48 h; outline: as §2
SF-295 = experiment: Growth inhibition of human SF295 cells after 48 hrs by SRB assay; format: functional; outline: as §2
RXF 393 = experiment: Growth inhibition of human RFX393 cells after 48 hrs by SRB assay; format: functional; details: RXF 393, 48 h; outline: as §2
SK-MEL-5 = experiment: Growth inhibition of human SKMEL5 cells after 48 hrs by SRB assay; format: functional; outline: as §2
SNB-19 = experiment: Growth inhibition of human SNB19 cells after 48 hrs by SRB assay; format: functional; details: SNB-19, 48 h; outline: as §2
OVCAR-5 = experiment: Growth inhibition of human OVACAR5 cells after 48 hrs by SRB assay; format: functional; details: OVCAR-5, 48 h; outline: as §2
A498 = experiment: Growth inhibition of human A498 cells after 48 hrs by SRB assay; format: functional; details: A498, 48 h; outline: as §2
786-0 = experiment: Growth inhibition of human 786-0 cells after 48 hrs by SRB assay; format: functional; details: 786-0, 48 h; outline: as §2
[1] = Growth inhibition of human […] cells after 48 hrs by SRB assay; format: functional; outline: as §2
T47D = experiment: Growth inhibition of human T47D cells after 48 hrs by SRB assay; format: functional; outline: as §1
SF-539 = experiment: Growth inhibition of human SF539 cells after 48 hrs by SRB assay; format: functional; details: SF-539, 48 h; outline: as §2
NCI-H226 = experiment: Growth inhibition of human NCIH226 cells after 48 hrs by SRB assay; format: functional; details: NCI-H226, 48 h; outline: as §2
HT-29 = experiment: Growth inhibition of human HT29 cells after 48 hrs by SRB assay; format: functional; details: HT-29, 48 h; outline: as §1
SW480 = experiment: Antiproliferative activity against human SW480 cells after 5 days by MTT assay; details: SW480, 120 h
IGROV-1 = experiment: Growth inhibition of human IGROV1 cells after 48 hrs by SRB assay; format: functional; details: IGROV-1, 48 h, read-out: Log LC50 (the source's name) (converted); outline: as §2
HL-60 = experiment: Growth inhibition of human HL60 cells after 48 hrs by SRB assay; format: functional; details: HL-60, 48 h; outline: as §1
UACC-62 = experiment: Growth inhibition of human UACC62 cells after 48 hrs by SRB assay; format: functional; details: UACC-62, 48 h; outline: as §1
SN12C = experiment: Growth inhibition of human SN12C cells after 48 hrs by SRB assay; format: functional; outline: as §2
UACC-257 = experiment: Growth inhibition of human UACC257 cells after 48 hrs by SRB assay; format: functional; details: UACC-257, 48 h; outline: as §1
NCI-H522 = experiment: Growth inhibition of human NCI-H522 cells after 48 hrs by SRB assay; format: functional; details: NCI-H522, 48 h; outline: as §1
K562 = experiment: Growth inhibition of human K562 cells after 48 hrs by SRB assay; format: functional; details: K562, 48 h; outline: as §1
COLO 205 = experiment: Growth inhibition of human COLO205 cells after 48 hrs by SRB assay; format: functional; details: COLO 205, 48 h; outline: as §1
SR = experiment: Growth inhibition of human SR cells after 48 hrs by SRB assay; format: functional; outline: as §2
KM12 = experiment: Growth inhibition of human KM12 cells after 48 hrs by SRB assay; format: functional; details: KM12, 48 h; outline: as §2
A549 = experiment: Growth inhibition of human A549 cells after 48 hrs by SRB assay; format: functional; details: A549, 48 h; outline: as §2
SK-OV-3 = experiment: Growth inhibition of human SK-OV3 cells after 48 hrs by SRB assay; format: functional; details: SK-OV-3, 48 h; outline: as §2
Malme-3M = experiment: Growth inhibition of human MALME-3M cells after 48 hrs by SRB assay; format: functional; outline: as §1
OVCAR-8 = experiment: Growth inhibition of human OVACAR8 cells after 48 hrs by SRB assay; format: functional; details: OVCAR-8, 48 h; outline: as §2
SK-MEL-2 = experiment: Growth inhibition of human SK-MEL2 cells after 48 hrs by SRB assay; format: functional; outline: as §2
NCI/ADR-RES = experiment: Growth inhibition of human NCI/ADR-RES cells after 48 hrs by SRB assay; format: functional; outline: as §1
RPMI-8226 = experiment: Growth inhibition of human RPMI8226 cells after 48 hrs by SRB assay; format: functional; details: RPMI-8226, 48 h; outline: as §1
MDA-MB235 = experiment: (§3) Growth inhibition of human […] cells after 48 hrs by SRB assay; format: functional; outline: as §2
[2] = as §3; format: functional; outline: as §2
[3] = Toxicity in brine shrimp after 24 hrs; format: organism-based; details: artemia, in vivo; read-out: LD50
[4] = read-out: Log LC50 (the source's name) (converted)

Compound: COC(=O)C1=CO[C@@H]2O[C@H]3/C(=C\c4ccc(O)cc4)C(=O)O[C@]34C=C[C@H]1[C@H]24 [PRISMATOMERIN]
- GI50 (TK-10): 0.288 µM
- CC50 (TK-10; [4]): 3.98 µM
- Activity (HCT-116): inactive
- GI50 (HCT-116; HCT-116, 48 h): < 0.01 µM
- TGI (HCT-116; HCT-116, 48 h, read-out: Log TGI (converted)): 0.1 µM
- GI50 (HCT-15): 0.162 µM
- CC50 (HCT-15; [4]): 3.8 µM
- TGI (HCT-15; read-out: Log TGI (converted)): 0.575 µM
- GI50 (OVCAR-4): 0.575 µM
- CC50 (OVCAR-4; [4]): > 100 µM
- TGI (OVCAR-4; read-out: Log TGI (converted)): 3.47 µM
- Activity (SF-295): inactive
- GI50 (SF-295; SF-295, 48 h): 0.589 µM
- GI50 (RXF 393): < 0.01 µM
- CC50 (RXF 393; [4]): 0.661 µM
- TGI (RXF 393; read-out: Log TGI (converted)): 0.162 µM
- Activity (SK-MEL-5): inactive
- GI50 (SK-MEL-5; SK-MEL-5, 48 h): < 0.01 µM
- TGI (SK-MEL-5; SK-MEL-5, 48 h, read-out: Log TGI (converted)): 0.186 µM
- GI50 (SNB-19): 0.347 µM
- CC50 (SNB-19; [4]): 26.9 µM
- TGI (SNB-19; read-out: Log TGI (converted)): 110 µM
- GI50 (OVCAR-5): 0.257 µM
- CC50 (OVCAR-5; [4]): 0.813 µM
- TGI (OVCAR-5; read-out: Log TGI (converted)): 0.407 µM
- GI50 (A498): 0.234 µM
- CC50 (A498; [4]): 0.871 µM
- TGI (A498; read-out: Log TGI (converted)): 0.457 µM
- GI50 (786-0): 0.0195 µM
- CC50 (786-0; [4]): 0.55 µM
- TGI (786-0; read-out: Log TGI (converted)): 0.195 µM
- GI50 [1]: 1.95 µM
- CC50 [1, 4]: 24.5 µM
- TGI ([1]; read-out: Log TGI (converted)): 5.37 µM
- GI50 (T47D): 0.38 µM
- CC50 (T47D; [4]): 3.89 µM
- GI50 (SF-539): 0.257 µM
- CC50 (SF-539; [4]): > 100 µM
- TGI (SF-539; read-out: Log TGI (converted)): 0.457 µM
- GI50 (NCI-H226): 0.174 µM
- CC50 (NCI-H226; [4]): 22.9 µM
- TGI (NCI-H226; read-out: Log TGI (converted)): 0.479 µM
- GI50 (HT-29): 0.107 µM
- CC50 (HT-29; [4]): > 100 µM
- IC50 (SW480): 0.06 µM
- CC50 (IGROV-1): 0.851 µM
- GI50 (HL-60): < 0.01 µM
- CC50 (HL-60; [4]): > 100 µM
- GI50 (UACC-62): 0.437 µM
- CC50 (UACC-62; [4]): 0.575 µM
- GI50 (SN12C): 0.174 µM
- CC50 (SN12C; [4]): 0.813 µM
- TGI (SN12C; read-out: Log TGI (converted)): 0.38 µM
- GI50 (UACC-257): 0.145 µM
- CC50 (UACC-257; [4]): 10 µM
- GI50 (NCI-H522): 0.186 µM
- CC50 (NCI-H522; [4]): 1.35 µM
- GI50 (K562): < 0.01 µM
- CC50 (K562; [4]): > 100 µM
- GI50 (COLO 205): 0.537 µM
- CC50 (COLO 205; [4]): > 100 µM
- GI50 (SR): 0.0105 µM
- CC50 (SR; [4]): > 100 µM
- TGI (SR; read-out: Log TGI (converted)): 0.468 µM
- GI50 (KM12): 0.302 µM
- CC50 (KM12; [4]): > 100 µM
- TGI (KM12; read-out: Log TGI (converted)): 1.51 µM
- GI50 (A549): 0.295 µM
- CC50 (A549; [4]): > 100 µM
- TGI (A549; read-out: Log TGI (converted)): 0.832 µM
- GI50 (SK-OV-3): 0.912 µM
- CC50 (SK-OV-3; [4]): > 100 µM
- TGI (SK-OV-3; read-out: Log TGI (converted)): 3.16 µM
- GI50 (Malme-3M): 0.135 µM
- CC50 (Malme-3M; [4]): 4.68 µM
- GI50 (OVCAR-8): 0.174 µM
- CC50 (OVCAR-8; [4]): 2.24 µM
- TGI (OVCAR-8; read-out: Log TGI (converted)): 0.501 µM
- Activity (SK-MEL-2): inactive
- GI50 (SK-MEL-2; SK-MEL-2, 48 h): 0.166 µM
- GI50 (NCI/ADR-RES): 0.17 µM
- CC50 (NCI/ADR-RES; [4]): 17.4 µM
- GI50 (RPMI-8226): < 0.01 µM
- CC50 (RPMI-8226; [4]): > 100 µM
- Activity (MDA-MB235): inactive
- GI50 [2]: 0.2 µM
- LC50 at 24 h [3]: 0.195 µM
